These results are taken from ChEMBL document CHEMBL1158464, “Structure-activity relationships and cancer-cell selective toxicity of novel inhibitors of glioma-associated oncogene homologue 1 (Gli1) mediated transcription” (J Med Chem, 2009).

In series [1] the target is T1, Zinc finger protein GLI1 (Homo sapiens) (UniProt P08151).
T1 sequence (whole entry): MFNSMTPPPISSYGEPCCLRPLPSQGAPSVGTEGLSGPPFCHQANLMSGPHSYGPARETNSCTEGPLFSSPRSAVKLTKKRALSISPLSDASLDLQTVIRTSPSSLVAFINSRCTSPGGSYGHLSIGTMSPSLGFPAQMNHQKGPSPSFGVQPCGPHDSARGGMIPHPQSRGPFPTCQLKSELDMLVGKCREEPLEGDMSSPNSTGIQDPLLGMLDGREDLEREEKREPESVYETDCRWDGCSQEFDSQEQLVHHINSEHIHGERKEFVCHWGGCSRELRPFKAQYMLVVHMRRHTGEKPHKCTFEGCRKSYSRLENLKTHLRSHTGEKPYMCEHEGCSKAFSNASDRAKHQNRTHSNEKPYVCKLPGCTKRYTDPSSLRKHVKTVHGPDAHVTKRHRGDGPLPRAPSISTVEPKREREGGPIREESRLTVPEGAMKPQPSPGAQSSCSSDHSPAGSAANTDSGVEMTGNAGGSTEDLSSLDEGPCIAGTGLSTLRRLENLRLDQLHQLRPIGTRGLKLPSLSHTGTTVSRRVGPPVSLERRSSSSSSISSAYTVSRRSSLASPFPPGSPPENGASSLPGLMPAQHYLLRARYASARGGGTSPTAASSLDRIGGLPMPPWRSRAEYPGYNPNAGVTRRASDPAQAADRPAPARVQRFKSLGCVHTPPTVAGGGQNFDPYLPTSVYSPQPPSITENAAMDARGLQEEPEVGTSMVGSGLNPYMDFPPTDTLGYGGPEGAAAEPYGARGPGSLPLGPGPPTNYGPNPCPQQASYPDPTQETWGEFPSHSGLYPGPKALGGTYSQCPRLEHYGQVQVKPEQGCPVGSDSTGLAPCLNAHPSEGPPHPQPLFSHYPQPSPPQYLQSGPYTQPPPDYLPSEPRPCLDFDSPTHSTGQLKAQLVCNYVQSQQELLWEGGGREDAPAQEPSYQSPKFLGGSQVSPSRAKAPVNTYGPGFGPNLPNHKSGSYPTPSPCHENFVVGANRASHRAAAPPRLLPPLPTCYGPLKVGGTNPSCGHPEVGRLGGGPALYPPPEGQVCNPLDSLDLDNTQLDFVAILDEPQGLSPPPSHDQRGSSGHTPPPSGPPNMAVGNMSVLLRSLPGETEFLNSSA
In words: Inhibition of exogenously transfected human Gli1-mediated transcriptional activity in mouse C3H10T1/2 cells at 20 uM after 24 hrs by luciferase reporter gene assay. The class given is cell-based. The note with it: C3H 10T1/2. The method, boiled down: (§1)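 They were replated 18 h later, given compound or DMSO 6 h after plating, and exposed for 24 h at 37 °C, 5% CO2. Lysate was read by dual luciferase as firefly/Renilla, triplicate, DMSO = 0%. IC50 came from curve fitting.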

The target in series [2] is T1, Zinc finger protein GLI1 (Homo sapiens). In words: Inhibition of exogenously transfected human Gli1-mediated transcriptional activity in mouse C3H10T1/2 cells at 40 uM after 24 hrs by luciferase reporter gene assay. The note with it: C3H 10T1/2. In kind it is cell-based. Summed up:
as §1
On the technique in general: Reporter assays use an easily measured gene product as a stand-in for the process of interest.

Another series relates to SJRH30. In words: Cytotoxicity against human Rh30 cells at 40 uM/well after 68 hrs by alamar blue assay. The class given is functional, cell-based. The method, boiled down:
(§2)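 Cells plated in appropriate medium 24 h before compound. A 10 mM DMSO stock was diluted in EMEM to 160 µM (4×) and added in triplicate to a final 40 µM. Incubated 68 h at 37 °C, then Alamar Blue for 4 h at 37 °C. Fluorescence read at ex 510/em 590 nm. Viability taken relative to DMSO control wells.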
(Alamar Blue is a resazurin reagent that responds to reducing activity.)

The test system of the next series is MDA-MB-231. Put plainly: Cytotoxicity against human MDA-MB-231 cells at 40 uM/well after 68 hrs by alamar blue assay. In kind it is functional, cell-based. The method, boiled down: as §2
A further series has as its system Daoy. Put plainly: Cytotoxicity against human DaOY cells at 40 uM/well after 68 hrs by alamar blue assay. The class given is functional, cell-based. The method, boiled down:
as §2

For the next series, the system named is DU-145. Put plainly: Cytotoxicity against human DU145 cells at 40 uM/well after 68 hrs by alamar blue assay. The class given is functional, cell-based. Summed up: as §2
The next series deals with Raji. In words: Cytotoxicity against human Raji cells at 40 uM/well after 68 hrs by alamar blue assay. The class given is functional, cell-based. Summed up: as §2
In the next series the test system is HepG2. Put plainly: Cytotoxicity against human HepG2 cells at 40 uM/well after 68 hrs by alamar blue assay. The class given is functional, cell-based. Summed up:
as §2

In another series the test system is LN-229. Put plainly: Cytotoxicity against human LN229 cells at 40 uM/well after 68 hrs by alamar blue assay. The class given is functional, cell-based. Summed up:
as §2

Another series concerns BJ. Put plainly: Cytotoxicity against human TERT-immortalized human BJ cells at 40 uM/well after 68 hrs by alamar blue assay. In kind it is cell-based. Summed up: as §2

The source made the active and inactive calls. The calls are words filed in the database; no cut-off is given here.

Consider `COc1ccc2cc([C@H](C)C(=O)NCCc3ccc(O)cc3)ccc2c1`, for which the inhibition entry in series [1] and in series [2] was “Active” in each case. Also, the result in the series on SJRH30, in the series on MDA-MB-231, with Daoy, in the series with DU-145 and with Raji was Active. Besides, the outcome in the series with HepG2 and in the series with LN-229 was inactive. Moreover, the Activity result in the series with BJ is “Non-toxic”.

`C[C@H](C(=O)Nc1ccc(O)cc1)c1cccc(C(=O)c2ccccc2)c1`: the inhibition entry in series [1] and in series [2] was “Active” each time. Moreover, the outcome in the series with SJRH30, in the series with MDA-MB-231, in the series on Daoy, with DU-145 and in the series with Raji was Active. Moreover, the outcome in the series with HepG2 and with LN-229 was inactive. The Activity entry in the series on BJ is listed as “Non-toxic”.

For the compound `COc1ccc(CCNC(=O)[C@@H](C)c2cccc(C(=O)c3ccccc3)c2)cc1O`, the inhibition entry in series [1] and in series [2] was “Active” throughout. The result with SJRH30, in the series on MDA-MB-231, in the series with Daoy, with DU-145 and in the series with Raji was Active. The result with HepG2 and in the series on LN-229 was inactive. In addition, the Activity result in the series with BJ is on record as “Non-toxic”.

Take `C[C@H](C(=O)NCCc1ccc(Cl)cc1)c1cccc(C(=O)c2ccccc2)c1`: the inhibition entry in series [1] and in [2] was “Active” in each case. Besides, the outcome with SJRH30, in the series with MDA-MB-231, with Daoy, in the series with DU-145 and with Raji was Active. Besides, the outcome in the series on HepG2 and in the series on LN-229 was inactive. Also, the Activity entry in the series with BJ is reported as “Non-toxic”.

For `COCCN(CCc1ccc(O)cc1)C(=O)[C@@H](C)c1cccc(C(=O)c2ccccc2)c1`, the inhibition result in [1] and in [2] was “Active” each time. In addition, the outcome in the series with SJRH30, in the series with MDA-MB-231, in the series on Daoy, in the series on DU-145 and in the series on Raji was Active. Also, the outcome in the series on HepG2 and in the series with LN-229 was inactive. The Activity entry with BJ is reported as “Non-toxic”.

For `C[C@H](C(=O)NCCc1ccccc1)c1cccc(C(=O)c2ccccc2)c1`, the inhibition entry in [1] and in [2] was “Active” each time. In addition, the result in the series with SJRH30, in the series on MDA-MB-231, with Daoy, with DU-145 and in the series on Raji was Active. In addition, the result with HepG2 and with LN-229 was inactive. For the same compound, the Activity result with BJ is “Non-toxic”.

As to `COc1cc(CCNC(=O)[C@@H](C)c2cccc(C(=O)c3ccccc3)c2)ccc1O`, the inhibition result in series [1] and in series [2] was “Active” throughout. Also, the outcome in the series on SJRH30, with MDA-MB-231, in the series on Daoy, in the series with DU-145 and in the series with Raji was Active. Besides, the outcome in the series on HepG2 and in the series with LN-229 was inactive. Besides, in the series on BJ, the Activity entry is “Non-toxic”.

For `C[C@H](C(=O)NCc1ccc(O)cc1)c1cccc(C(=O)c2ccccc2)c1`, the inhibition entry in [1] and in series [2] was “Active” throughout. The result in the series on SJRH30, in the series on MDA-MB-231, with Daoy, with DU-145 and in the series with Raji was Active. For the same compound, the result in the series on HepG2 and with LN-229 was inactive. Besides, the Activity result in the series with BJ is reported as “Non-toxic”.

Consider `C[C@H](CNC(=O)NCCc1ccc(O)cc1)c1cccc(C(=O)c2ccccc2)c1`, for which the inhibition entry in series [1] and in [2] was “Active” throughout. The result in the series on SJRH30, with MDA-MB-231, with Daoy, with DU-145 and in the series on Raji was Active. Also, the outcome with HepG2 and in the series on LN-229 was inactive. In addition, the Activity entry in the series on BJ was “Toxic”.

Consider `COc1ccccc1CCNC(=O)[C@@H](C)c1cccc(C(=O)c2ccccc2)c1`, for which the inhibition result in series [1] and in series [2] was “Active” throughout. Moreover, the result with SJRH30, in the series with MDA-MB-231, in the series with Daoy, in the series with DU-145 and with Raji was Active. Moreover, the result with HepG2 and with LN-229 was inactive. For the same compound, the Activity entry with BJ is “Non-toxic”.

Take `COc1ccc(COC[C@@H](C)c2cccc(C(=O)c3ccccc3)c2)cc1`: the inhibition entry in [1] and in [2] was “inactive” in each case. The outcome in the series on SJRH30, with MDA-MB-231, with Daoy, in the series on DU-145 and in the series with Raji was Active. The outcome with HepG2 and with LN-229 was inactive. Also, the Activity result in the series on BJ is given as “Non-toxic”.

Take `C[C@H](CNC(=O)CCc1ccc(O)cc1)c1cccc(C(=O)c2ccccc2)c1`: the inhibition result in series [1] and in series [2] was “Active” each time. Further, the outcome in the series on SJRH30, in the series on MDA-MB-231, in the series with Daoy, with DU-145 and with Raji was Active. Moreover, the result with HepG2 and in the series on LN-229 was inactive. Also, the Activity result with BJ is given as “Non-toxic”.

Turning to `COc1cccc(CCNC(=O)[C@@H](C)c2cccc(C(=O)c3ccccc3)c2)c1`, the inhibition result in [1] and in series [2] was “Active” in each case. For the same compound, the result with SJRH30, in the series with MDA-MB-231, in the series with Daoy, in the series with DU-145 and in the series on Raji was Active. Also, the outcome in the series with HepG2 and in the series on LN-229 was inactive. Also, the Activity result in the series with BJ is on record as “Non-toxic”.

Take `C[C@H](CNC(=O)Nc1ccc(O)cc1)c1cccc(C(=O)c2ccccc2)c1`: the inhibition entry in series [1] and in [2] was “Active” throughout. The result in the series on SJRH30, in the series on MDA-MB-231, with Daoy, in the series on DU-145 and with Raji was Active. Moreover, the result with HepG2 and with LN-229 was inactive. Moreover, the Activity result in the series with BJ was “Toxic”.
